Source: PubChem (several laboratories)
Sampled rows, rich in hits. Any-hit rate of the full collection: about 2.1%.
ARNT TACC3 PPI = disruptors of ARNT/TACC3 protein interaction, primary screen, biochemical, AlphaScreen, single concentration; Transforming acidic coiled-coil-containing protein 3 (Homo sapiens), Q9Y6A5; 0.66% of 390,000 active; AlphaScreen His-ARNT PAS-B/GST-TACC3 binding, luminescence; TACC3 fragment carries E629A point mutation; inhibition, % at 9.99 µM;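 active = mean inhibition of replicates at least 50% and at least half of replicates each reaching 50%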
UCH37 DUB inh = inhibitors of human UCH37 deubiquitinase, primary screen, biochemical, Ub-AMC cleavage, fluorescence. Ubiquitin carboxyl-terminal hydrolase isozyme L5 (Homo sapiens), Q9Y5K5. purified proteasome/UCH37. inhibition, % (no concentration beside the values). 0.33% of 330,000 active. AID 588478, 2011;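 active = mean inhibition over replicate wells above about 20%, limit read from the data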
Target sequence (Q9Y5K5 whole entry, looked up): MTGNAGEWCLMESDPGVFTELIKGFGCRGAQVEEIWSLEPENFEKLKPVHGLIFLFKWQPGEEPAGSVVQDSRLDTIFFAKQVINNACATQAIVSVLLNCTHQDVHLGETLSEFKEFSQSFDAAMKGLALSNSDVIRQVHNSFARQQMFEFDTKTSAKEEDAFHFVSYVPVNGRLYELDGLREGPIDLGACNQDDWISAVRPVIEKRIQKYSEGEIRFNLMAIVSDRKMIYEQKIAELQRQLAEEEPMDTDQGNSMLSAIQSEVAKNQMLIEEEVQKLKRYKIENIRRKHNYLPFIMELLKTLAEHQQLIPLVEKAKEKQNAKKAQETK
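Schedule: 30 min plus 25 min, room temperature / Material: human UCH37 within purified proteasomes / Technique: AMC fluorescence intensity at 355/460 nm / Buffer or medium: pH 7.4 Tris-HCl (50 mM) with ovalbumin, ATP-MgCl2, DTT / Controls: wells without proteasome as full block, compound-free enzyme plus substrate as uninhibited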
RTF Ca sens inh = cardiac RTF calcium sensitivity inhibitors, primary screen, biochemical, IANBD-TnC fluorescence, EC70 calcium; IANBD-labeled cardiac RTF, Ca2+ fluorescence; Troponin I, cardiac muscle (Homo sapiens) + Troponin T, cardiac muscle (Homo sapiens) + …; inhibition, % at 7.15 µM; 0.12% of 340,000 active; AID 493244, 2011;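 active = inhibition above the mean inhibition of all tested compounds plus 3 SD, cut at about 17% in these data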;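 also: assay run at fixed EC70 calcium of 1.6 mM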
RTF Ca sens act = cardiac RTF calcium sensitivity activators, primary screen, biochemical, IANBD-TnC fluorescence, EC20 calcium; IANBD-labeled TnC RTF fluorescence at EC20 calcium; 0% EC20 calcium, 100% full calcium; 0.24% of 340,000 active; activation, % at 7.2 µM; AID 493008, 2010;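 active = activation above the mean over all tested compounds plus 3 SD, cut at about 30% in these data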;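 also: rise in fluorescence read as greater calcium sensitivity of cardiac thin filaments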
Mot1-301 SUMO = yeast Mot1-301 growth rescue at high temperature, primary screen, SUMOylation pathway inhibitor project, S. cerevisiae, ATP luminescence, 38.5C; growth rescue, % at 18.8 µM; AID 2716, 2010; 1% of 320,000 active; S. cerevisiae Mot1-301 growth rescue; percent above DMSO median, 100 means doubled;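 active = every valid replicate shows activation above 250% relative to neutral control wells; inactive = the rest, any valid replicate at or below 250%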
Efflux pump mplx = inhibitors of Candida efflux pumps in yeast, primary screen, S. cerevisiae, Nile Red, multiplex. AID 485275, 2010. S. cerevisiae Candida pump triplex. inhibition, % at 10 µM. 0.44% of 330,000 active;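 active = plate passing quality check with inhibition over a set limit, or well fluorescence over plate mean plus 4 SD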;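 also: Nile Red retained in pooled yeast measured as flow cytometry median fluorescence; higher means more Nile Red kept so more efflux inhibition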
A number is an active result; n = inactive; x = no result given; + = active, no number; ! = not confirmed by another sample.

SMILES	ARNT TACC3 PPI	UCH37 DUB inh	RTF Ca sens inh	RTF Ca sens act	Mot1-301 SUMO	Efflux pump mplx
O=C(Nc1nccs1)c1cc(-c2ccco2)nc2ccccc12	n	n	n	n	n	n
O=[N+]([O-])c1cccc(N/N=C/c2cc([N+](=O)[O-])ccc2O)c1	x	x	n	n	301	n
COc1cc(/C=N\NC(=O)CC#N)ccc1OC/C=C/c1ccccc1	69	x	n	n	n	n
CCc1ccc(C(=O)NNc2ccc(F)cc2)cc1	n	n	n	n	319	n
C=CCN1C(=O)C(=c2sc3nc(=O)c(Cc4ccccc4)nn3c2=O)c2ccccc21	x	n	x	x	x	x
CN1CCN(c2nc3c(c(=O)n(C)c(=O)n3C)n2Cc2ccc(Cl)cc2)CC1	n	n	n	n	288.8	n
COc1ccc(S(=O)(=O)N2CCCOC2CNC(=O)C(=O)NCCCn2ccnc2)cc1 (stereo not drawn)	x	n	n	n	n	n
CCOC(=O)c1c(NC(=O)c2nn(CC)cc2Br)sc2c1CCCCC2	n	n	n	n	858	n
COc1ccc2c(c1)cc(C(=O)NN=Cc1c(O)c(C(=O)O)cc3ccccc13)n2C	x	n	x	x	x	x
COc1ccc(NCc2ccc(OC)c(OC)c2)cc1	x	x	x	x	n	7.5
COc1ccc(C=NNC(=O)Cc2ccc(Cl)cc2)cc1OC	x	35	x	x	x	x
Cn1c(=O)c2[nH]c(N=NN3CCCCC3)nc2n(C)c1=O	n	22	n	n	x	x
COc1cc(NC(=S)N2CCC(C(N)=O)CC2)c(OC)cc1Cl	n	31	n	n	n	n
Cn1nccc1C(=O)N1CCN(c2ncccn2)CC1	x	n	n	n	336.0	n
CCCN(C1CCS(=O)(=O)C1)S(=O)(=O)c1ccc2ccccc2c1 (stereo not drawn)	n	n	n	n	n	n
CCOC(=O)CC(=O)CSc1nc(-c2ccc3c(c2)OCO3)cc(C(F)(F)F)c1C#N	n	n	n	40	n	n
O=C(CNC(=O)c1ccncc1)NN=Cc1ccccc1[N+](=O)[O-]	x	n	x	x	x	x
COc1cccc(=O)c2c(C)n(-c3cc(C)cc(C)c3)c(C)c12	n	n	n	n	n	n
Cc1cc(=O)[nH]c(NN=Cc2c(C)nn(-c3ccc(F)cc3)c2Cl)n1	x	n	x	x	x	x
COc1cc(C2C=C(c3cccs3)Nc3ncnn32)cc(OC)c1OC (stereo not drawn)	n	n	n	386	x	x
COc1ccccc1CNC(=O)COC(=O)c1ccc(NC(N)=O)cc1	n	n	n	n	325.3	n
O=C(Cn1ccc(C(F)(F)F)n1)NN=Cc1cccs1	x	n	x	x	x	x
CCCCNC(=O)COC(=O)c1c2c(nc3ccccc13)/C(=C\c1cccs1)CC2	n	n	n	37	x	x
CCOc1ccc(NC(=O)CC2C(=O)N(c3ccc(OC)cc3)C(=S)N2Cc2ccccn2)cc1 (stereo not drawn)	n	n	n	n	n	n
Clc1ccccc1CN1CCN(N=C/C=C/c2ccco2)CC1	x	n	x	x	x	x
CN(C)C(N)=NCCC[C@H](N)C(=O)O	+	n	n	n	n	n
O=C(Nc1ccccn1)C(=O)Nc1ccccn1	n	n	n	n	n	n
COc1ccc(OCc2cc(C(=O)N(C)C3CCOCC3)no2)c2ccccc12	n	n	n	n	n	n
